L major viab – Leishmania major promastigote growth inhibition; Leishmania major promastigotes, resazurin fluorescence viability; actives 9% (n = 200,000); inhibition, % at 10 µM; in the data active = inhibition above about 50%;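 also: promastigotes grown with compound for 44 hours at 28 °C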
HSF-1 act – increases HSF-1 driven luciferase reporter signal; actives 1.7% (n = 300,000); activation, % at 9 µM; NIH3T3-HGL HSF-1 luciferase reporter, MG132, 8 h; 100% = twice DMSO control signal; AID 504408;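 active = mean replicate activation of at least 50% with a set share of replicates each reaching 50%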;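 also: 0% = median of the neutral control wells and 100% = twice that signal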
Hsp70 act – Hsp70 transcriptional activation, primary screen. HeLa Hsp70 promoter luciferase reporter, luminescence; scaled: vehicle 0, proteasome-inhibitor control 100%. activation, % at 10 µM. actives 0.04% (n = 200,000);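 active = activation above the mean across all tested compounds plus 3 SD, cutoff set per campaign, cut at about 5.5% in these data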;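 also: 100% = MG132 at 30 µM as the positive control and 0% = DMSO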
T cruzi inh – T. cruzi replication inhibition; T. cruzi beta-gal in NIH3T3, luminescence, 90 h; inhibition, % (concentration not given with the values); actives 1.4% (n = 300,000); AID 1885;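 active = mean inhibition across valid replicates above about 55%, limit read from the data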;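 also: signal also drops with host cell toxicity which is not excluded here; 0% = plate median of DMSO wells and 100% = zero luminescence signal; higher percent means less beta-gal luminescence so fewer parasites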
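Read-out: Parasite load inhibition, % | Test system: Mouse NIH/3T3 fibroblasts infected with β-gal-expressing T. cruzi Tulahuen C4 | Amount: 5,000 cells/well | Medium: DMEM, 2% fetal bovine serum | Signal: GalScreen β-gal luminescence, detergent lysis, 60 min | Timing: 3 h attach, ≥90 h co-culture | Also added: Tulahuen C4 trypomastigotes, 5000/well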
HSF1 inh – HSF1 inhibition. NIH3T3-HGL HSE-luciferase, MG132-induced, luminescence 8 h; hits give low values. actives 0.77% (n = 300,000). AID 2098. activity change, negative = inhibition, % at 7.5 µM (by protocol);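 active = more than half of replicate wells show activity change below -50%, luminescence cut by over half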;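 also: luciferase reports HSF-1 transcriptional activity via heat shock element; 0% = median of DMSO wells and -100% = zero luminescence signal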
An asterisk follows results filed as active. Shown is part of a subset that was picked to be rich in hits.

`CCC(=O)OCC(=O)c1cc(C)n(-c2ccc(Br)cc2)c1C` gave L major viab 6, HSF-1 act 40, Hsp70 act 0, T cruzi inh -1 and HSF1 inh 4.
CCCCCN(C(=O)CCC(=O)OCCOc1cccc(Cl)c1)c1c(N)n(CCCC)c(=O)[nH]c1=O was read as HSF-1 act 20, T cruzi inh -6 and HSF1 inh 9.
Screening COc1ccc(C(=O)/C=C/c2ccccc2C(F)(F)F)cc1 returned L major viab 54*, Hsp70 act 0 and T cruzi inh -11.
For CCSc1nc(-c2cccnc2)ccc1C#N the results were L major viab 77*, HSF-1 act -12, Hsp70 act -1, T cruzi inh 9 and HSF1 inh -4.
COc1cccc(C2NC(=O)CCC2[N+](=O)[O-])c1 (stereo not given) was read as HSF-1 act -4, T cruzi inh -5 and HSF1 inh -1.
`CC1(C)CC(NC(=O)c2c(N)no[n+]2[O-])CC(C)(C)N1` gave L major viab 4, HSF-1 act 3, Hsp70 act 0, T cruzi inh -19 and HSF1 inh -9.
Cc1ccc(S(=O)(=O)NC(=O)NCCCN2CCOCC2)cc1 was read as HSF-1 act 5, T cruzi inh 2 and HSF1 inh -5.
Screening O=C1CC(SC(=Nc2ccccc2)Nc2ccccc2)C(=O)N1c1cccc(Cl)c1 (stereo not given) returned L major viab 61*, HSF-1 act 11, Hsp70 act 0, T cruzi inh 32 and HSF1 inh 17.
`COC(=O)c1sc2nc(-c3ccccc3)nc(N3CCN(C)CC3)c2c1C` gave L major viab 55*, HSF-1 act 7, Hsp70 act 0, T cruzi inh 33 and HSF1 inh 16.
`O=C(O)c1cccc(COc2cccc3ccccc23)c1` gave HSF-1 act -1, T cruzi inh -14 and HSF1 inh -3.
COc1ccc(C(=O)CC(Nc2ccc([N+](=O)[O-])cc2)c2ccc(Cl)cc2)cc1 (stereo not given) was read as L major viab 31, HSF-1 act 12, Hsp70 act 0, T cruzi inh 64* and HSF1 inh 15.
For c1ccc(CN2CCC(Nc3ncnc4sccc34)CC2)cc1 the results were L major viab 35, HSF-1 act -2, Hsp70 act 0, T cruzi inh 25 and HSF1 inh -9.
For Cc1ccc(NC(=S)c2ccncc2)c(C)c1 the results were HSF-1 act 39, T cruzi inh -2 and HSF1 inh 16.
Screening Cc1ccccc1OCC(O)CN1CCN(CC(O)COc2ccccc2C)C(C)C1 (stereo not given) returned HSF-1 act 14, T cruzi inh 17 and HSF1 inh 4.
CC(C)NC(=O)c1cc2nc(-c3ccco3)cc(C(F)(F)F)n2n1 was read as L major viab -4, HSF-1 act -1, Hsp70 act 0, T cruzi inh 9 and HSF1 inh 0.
For COc1cc(NC(=O)CC(C)S(=O)(=O)c2ccc3c(c2)NC(=O)CO3)cc(OC)c1OC (stereo not given) the results were HSF-1 act 55*, T cruzi inh 6 and HSF1 inh 12.
`COc1ccc(CN(Cc2cccnc2)C(=S)NCCc2ccccc2)cc1OC` gave L major viab 100*, HSF-1 act 9, Hsp70 act 0, T cruzi inh 48 and HSF1 inh -8.
`CCCC1CC(C(=O)Nc2ccccc2)C(=O)O1` (stereo not given) gave HSF-1 act 7, T cruzi inh 3 and HSF1 inh -2.
For Cc1nn(Cc2ccc(C(=O)NN)o2)c(C)c1Cl the results were HSF-1 act -6, T cruzi inh 9 and HSF1 inh -1.
`O=C(NCc1cccnc1)c1csc2c1CCCC2` gave L major viab 52*, HSF-1 act -5, Hsp70 act 0, T cruzi inh 2 and HSF1 inh -4.
For OCCNC(=S)NCCc1ccccc1 the results were L major viab -8, HSF-1 act -5, Hsp70 act 0, T cruzi inh -6 and HSF1 inh 3.
Screening COc1ccc(C(=O)/C=C/C(=O)N(Cc2ccc(F)cc2)C(C(=O)NC2CCCCC2)c2ccncc2)c(O)c1 (stereo not given) returned L major viab 71*, HSF-1 act -5, Hsp70 act 0, T cruzi inh 35 and HSF1 inh -9.
`COC(=O)C1=C(C)N=C2SC(C#N)=C(N)N2C1c1ccc(OCc2ccccc2)cc1` (stereo not given) gave L major viab 98*, Hsp70 act 1 and T cruzi inh 19.
For Cc1ccc(C)c(N2CCN(C(=O)c3ccc4nc(-c5ccco5)c(-c5ccco5)nc4c3)CC2)c1 the results were L major viab 82*, HSF-1 act -3, Hsp70 act 0, T cruzi inh -2 and HSF1 inh -5.
O=C(/C=C(/c1ccc(Cl)cc1)n1cncn1)c1ccccc1 was read as L major viab 94*, HSF-1 act 16, Hsp70 act 0, T cruzi inh 47 and HSF1 inh 14.
O=S(=O)(c1ccc(F)c(F)c1)N1CCN(Cc2ccc3c(c2)OCO3)CC1 was read as L major viab 78*, HSF-1 act 30, Hsp70 act 0, T cruzi inh 9 and HSF1 inh 6.
COc1ccc(OC)c2sc(N3CCN(C(=O)c4ccc([N+](=O)[O-])s4)CC3)nc12 was read as HSF-1 act 33, T cruzi inh 67* and HSF1 inh 10.
CN=c1scc(C)n1/N=C/c1ccc(O)cc1O was read as L major viab 58*, HSF-1 act 33, Hsp70 act -1, T cruzi inh 10 and HSF1 inh 10.
`O=c1[nH]cc(S(=O)(=O)N2CCOCC2)c(=O)[nH]1` gave HSF-1 act -1, T cruzi inh -6 and HSF1 inh 4.
CCN(CC)CCN(Cc1cc2cc(C)ccc2[nH]c1=O)C(=S)Nc1ccccc1 was read as L major viab 8, HSF-1 act -7, Hsp70 act 0, T cruzi inh 1 and HSF1 inh -1.
c1ccc(Cc2nnc(N3CCCCC3)c3ccccc23)cc1 was read as L major viab 21, HSF-1 act 40, Hsp70 act 0, T cruzi inh 11 and HSF1 inh 8.

From PubChem BioAssay
